Experimental data: paper PMC12005346 (ACS chemical neuroscience, 2023)
Counter-ions that a name gives are not always drawn. *1 amine or outer side, *2 acyl side, *3 side chain or, on linkers, in order; H or OH if unused. Where a SMILES comes first, the peptide text is derived from it. Bridges are numbered along the chain shown (N, C = ends). Roman numbers before positions name the chains, in order. [ ]: non-standard residue; d: D form. Piperazine(1,4-diyl) = C1CN([*:2])CCN1[*:1]; Phe(4-F) = N[C@@H](Cc1ccc(F)cc1)C(=O)O; Dmt = Cc1cc(O)cc(C)c1C[C@H](N)C(=O)O; oXylylene = c1ccc(C[*:2])c(C[*:1])c1

How the values were obtained:
[1] = system: response to thermal nociceptive stimuli; test: Hot plate test after i.c.v. administration; assay type: in vivo, mouse; settings: i.c.v. 0.6 nmol/10 μL, 90 to 120 min after administration
Procedure, shortened: (§1)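 Mice received test compound i.c.v. at 0.6 nmol/10 μL. Vehicle was DMSO/saline 1:5 v/v, 10 μL/mouse. Hot plate and tail flick responses to thermal stimuli were recorded as a time course starting 15 min after dosing and expressed as % MPE. Groups were N = 12 or 7. Analysis was two-way ANOVA with Tukey's test versus vehicle.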

[2] = system: response to thermal nociceptive stimuli; test: Tail flick test after i.c.v. administration; assay type: in vivo, mouse; settings: i.c.v. 0.6 nmol/10 μL, 90 to 120 min after administration
Procedure, shortened: as §1

[3] = system: dependence and withdrawal; test: Naloxone-precipitated withdrawal; assay type: in vivo, CD-1 mice; settings: 3.2 mg/kg s.c. repeated dosing, naloxone 30 mg/kg i.p. on day 4
[4] = target: human KOR expressed in CHO cells (Homo sapiens, UniProt P41145); test: 35S-GTPγS coupling assay at KOR; assay type: biochemical
human KOR expressed in CHO cells, sequence (P41145 whole entry): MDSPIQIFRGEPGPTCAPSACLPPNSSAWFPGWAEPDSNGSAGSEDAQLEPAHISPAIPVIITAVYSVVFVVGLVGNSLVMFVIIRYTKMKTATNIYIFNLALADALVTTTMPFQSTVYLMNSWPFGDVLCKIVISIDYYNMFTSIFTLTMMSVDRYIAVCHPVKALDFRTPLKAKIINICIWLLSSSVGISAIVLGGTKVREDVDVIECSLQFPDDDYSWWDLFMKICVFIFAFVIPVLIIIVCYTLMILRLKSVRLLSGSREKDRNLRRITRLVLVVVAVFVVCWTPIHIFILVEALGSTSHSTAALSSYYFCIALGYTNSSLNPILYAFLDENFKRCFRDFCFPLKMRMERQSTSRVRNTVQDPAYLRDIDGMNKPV
Procedure, shortened: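 Test compounds stimulated 35S-GTPγS coupling at human MOR, DOR or KOR expressed in CHO cells. Reference agonists were included to validate the assay: DAMGO for MOR, SNC80 for DOR and U50,488 for KOR. EC50 and EMAX were calculated separately for each independent experiment and reported as mean ± SEM of N ≥ 3 experiments.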

formalin-induced pain = test: Formalin test; assay type: in vivo, mouse; settings: s.c. hind paw 100 nmol/20 μL, 15 min before formalin
Procedure, shortened: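 Test compound (100 nmol/20 μL) was injected s.c. into the left dorsal hind paw 15 min before formalin (1% in saline, 20 μL/paw) in the same paw. Vehicle was DMSO/saline 1:5 v/v, […] s.c. Total licking/biting time was scored in the early and late phases. Analysis was two-way ANOVA with Tukey's test.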

biphalin
antinociceptive effect (% MPE), hot plate [1]: antinociceptive effects steadily decrease | antinociceptive effect (% MPE), tail flick [2]: antinociceptive effects steadily decrease

CN1CC[C@]23c4c5ccc(O)c4O[C@H]2[C@@H](O)C=C[C@H]3[C@H]1C5 [morphine]
urine/feces output in naloxone-precipitated withdrawal [3]: comparable urine/feces output

Cc1cc(O)cc(C)c1C[C@H](N)C(=O)N[C@@H]1CSCc2ccccc2CSC[C@@H](NC(=O)[C@@H](N)Cc2c(C)cc(O)cc2C)C(=O)NCC(=O)N[C@@H](Cc2ccc(F)cc2)C(=O)N2CCN(CC2)C(=O)[C@H](Cc2ccc(F)cc2)NC(=O)CNC1=O [MJ4, 2 TFA c(Dmt-D-Cys-Gly-P-F-Phe)2-piperazine o-Xylene] (I: H-[Dmt][dC]G[Phe(4-F)] / II: H-[Dmt][dC]G[Phe(4-F)]; linker I:2-II:2 via oXylylene; linker I:C-II:C via Piperazine(1,4-diyl))
KOR agonist activity, in words [4]: more potent agonist activity | licking/biting behavior induced by formalin, early phase (formalin-induced pain): did not change the effects induced by formalin | licking/biting behavior induced by formalin, late phase (formalin-induced pain): did not change the effects induced by formalin
